Where “and” joins values, the source holds several entries; their conditions need not be identical. Identical values can stand only once.
Columns and labels:
[1] = test system: HEK-293T; assay: Multiplex assay against HEK293T; type: toxicity, cell-based; details: human, number of replicates 2
Outline: (§1)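 Compound was added to live cells that had been stained at seeding with Hoechst33342, BioTracker Green Microtubule Cytoskeleton Dye, MitoTracker Red and Annexin V Alexa Fluor 680, and imaging followed on a CQ1 microscope at 37°C and 5% CO2. CellPathfinder machine-learning gating divided cells into Hoechst high-intensity objects or normal cells, normal cells into healthy, pyknosed or fragmented nuclei, and pyknosed cells into mitotic or apoptotic. Tubulin, mitochondrial-mass and membrane-permeability phenotypes are per cents of healthy-nucleus cells.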

[2] = test system: U2OS; assay: Multiplex assay against U2OS; type: toxicity, cell-based; details: human, number of replicates 2; outline: as §1
[3] = 12 h, 1 µM, compound concentration 1 uM
[4] = 12 h, 10 µM, compound concentration 10 uM
[5] = 24 h, 1 µM, compound concentration 1 uM
[6] = 24 h, 10 µM, compound concentration 10 uM
[7] = 48 h, 1 µM, compound concentration 1 uM
[8] = 48 h, 10 µM, compound concentration 10 uM

CC(C)(C)c1cnc(CSc2cnc(NC(=O)C3CCN(CC(=O)NCCOCCOCCOCCNc4cccc5c4C(=O)N(C4CCC(=O)NC4=O)C5=O)CC3)s2)o1 (stereo not drawn)
Population Apoptotic (%) [1, 3]: 65% and 77% | Population Fragmented Nuclei (%) [1, 3]: 5% and 4% | Population Healthy Nuclei (%) [1, 3]: 75% | Population Hoechst High Intensity Objects (%) [1, 3]: 15% | Population Membrane Permeable-Phenotype (%) [1, 3]: 4% and 1% | Population Mitochondria Different-Phenotype (%) [1, 3]: 42% and 53% | Population Mitotic Cells (%) [1, 3]: 34% and 22% | Population Normal (%) [1, 3]: 84% | Population Pyknosed Nuclei (%) [1, 3]: 18% and 20% | Population Tubulin-Different-Phenotype (%) [1, 3]: 74% and 82% | Total Cell Count [1, 3]: 329 and 381 | Population Apoptotic (%) [1, 4]: 78% and 82% | Population Fragmented Nuclei (%) [1, 4]: 6% and 3% | Population Healthy Nuclei (%) [1, 4]: 75% and 73% | Population Hoechst High Intensity Objects (%) [1, 4]: 27% and 26% | Population Membrane Permeable-Phenotype (%) [1, 4]: 7% | Population Mitochondria Different-Phenotype (%) [1, 4]: 65% and 75% | Population Mitotic Cells (%) [1, 4]: 21% and 17% | Population Normal (%) [1, 4]: 72% and 73% | Population Pyknosed Nuclei (%) [1, 4]: 18% and 22% | Population Tubulin-Different-Phenotype (%) [1, 4]: 70% and 63% | Total Cell Count [1, 4]: 285 and 270 | Population Apoptotic (%) [1, 5]: 76% and 75% | Population Fragmented Nuclei (%) [1, 5]: 5% | Population Healthy Nuclei (%) [1, 5]: 80% and 74% | Population Hoechst High Intensity Objects (%) [1, 5]: 17% and 20% | Population Membrane Permeable-Phenotype (%) [1, 5]: 2% and 1% | Population Mitochondria Different-Phenotype (%) [1, 5]: 49% and 52% | Population Mitotic Cells (%) [1, 5]: 23% and 25% | Population Normal (%) [1, 5]: 82% and 80% | Population Pyknosed Nuclei (%) [1, 5]: 14% and 20% | Population Tubulin-Different-Phenotype (%) [1, 5]: 69% and 74% | Total Cell Count [1, 5]: 332 and 395 | Population Apoptotic (%) [1, 6]: 77% and 75% | Population Fragmented Nuclei (%) [1, 6]: 9% and 3% | Population Healthy Nuclei (%) [1, 6]: 65% and 68% | Population Hoechst High Intensity Objects (%) [1, 6]: 30% and 33% | Population Membrane Permeable-Phenotype (%) [1, 6]: 7% and 5% | Population Mitochondria Different-Phenotype (%) [1, 6]: 77% and 80% | Population Mitotic Cells (%) [1, 6]: 22% and 25% | Population Normal (%) [1, 6]: 69% and 66% | Population Pyknosed Nuclei (%) [1, 6]: 25% and 28% | Population Tubulin-Different-Phenotype (%) [1, 6]: 85% | Total Cell Count [1, 6]: 268 and 254 | Population Apoptotic (%) [1, 7]: 76% and 85% | Population Fragmented Nuclei (%) [1, 7]: 6% | Population Healthy Nuclei (%) [1, 7]: 82% and 78% | Population Hoechst High Intensity Objects (%) [1, 7]: 11% and 17% | Population Membrane Permeable-Phenotype (%) [1, 7]: 3% and 0% | Population Mitochondria Different-Phenotype (%) [1, 7]: 52% and 59% | Population Mitotic Cells (%) [1, 7]: 23% and 14% | Population Normal (%) [1, 7]: 88% and 82% | Population Pyknosed Nuclei (%) [1, 7]: 11% and 15% | Population Tubulin-Different-Phenotype (%) [1, 7]: 64% and 63% | Total Cell Count [1, 7]: 294 and 328 | Population Apoptotic (%) [1, 8]: 84% and 89% | Population Fragmented Nuclei (%) [1, 8]: 8% and 5% | Population Healthy Nuclei (%) [1, 8]: 71% and 70% | Population Hoechst High Intensity Objects (%) [1, 8]: 28% and 20% | Population Membrane Permeable-Phenotype (%) [1, 8]: 3% and 2% | Population Mitochondria Different-Phenotype (%) [1, 8]: 77% and 84% | Population Mitotic Cells (%) [1, 8]: 15% and 10% | Population Normal (%) [1, 8]: 71% and 79% | Population Pyknosed Nuclei (%) [1, 8]: 20% and 24% | Population Tubulin-Different-Phenotype (%) [1, 8]: 83% and 87% | Total Cell Count [1, 8]: 309 and 250 | Population Apoptotic (%) [2, 3]: 40% and 96% | Population Fragmented Nuclei (%) [2, 3]: 10% and 3% | Population Healthy Nuclei (%) [2, 3]: 82% and 88% | Population Hoechst High Intensity Objects (%) [2, 3]: 0% | Population Membrane Permeable-Phenotype (%) [2, 3]: 1% | Population Mitochondria Different-Phenotype (%) [2, 3]: 0% and 3% | Population Normal (%) [2, 3]: 100% | Population Pyknosed Nuclei (%) [2, 3]: 6% and 7% | Population Tubulin-Different-Phenotype (%) [2, 3]: 58% and 74% | Population Apoptotic (%) [2, 4]: 50% and 80% | Population Healthy Nuclei (%) [2, 4]: 47% and 59% | Population Hoechst High Intensity Objects (%) [2, 4]: 1% and 0% | Population Membrane Permeable-Phenotype (%) [2, 4]: 14% and 17% | Population Mitochondria Different-Phenotype (%) [2, 4]: 17% and 31% | Population Mitotic Cells (%) [2, 4]: 50% and 19% | Population Normal (%) [2, 4]: 98% and 100% | Population Pyknosed Nuclei (%) [2, 4]: 23% and 32% | Population Tubulin-Different-Phenotype (%) [2, 4]: 82% and 77% | Total Cell Count [2, 4]: 60 and 161 | Population Apoptotic (%) [2, 5]: 66% and 72% | Population Fragmented Nuclei (%) [2, 5]: 6% and 3% | Population Healthy Nuclei (%) [2, 5]: 87% | Population Hoechst High Intensity Objects (%) [2, 5]: 0% | Population Membrane Permeable-Phenotype (%) [2, 5]: 1% | Population Mitochondria Different-Phenotype (%) [2, 5]: 1% | Population Mitotic Cells (%) [2, 5]: 33% and 27% | Population Normal (%) [2, 5]: 100% and 99%
